Published values gathered from unrelated publications.
Matrix: plasma

| SMILES | test system | setting | quantity | value |
| --- | --- | --- | --- | --- |
| C[C@H]1Oc2cc(cnc2N)-c2c(nn(C)c2C#N)CN(C)C(=O)c2ccc(F)cc21 | male Sprague-Dawley rat | oral, 10 mg/kg, single dose | CL/F | 66.7 mL/min/kg |
| CC[C@H](C)[C@H](NC(=O)[C@@H]1CCCN1C(=O)CNC(=O)[C@H](Cc1ccccc1)NC(=O)[C@H](CC(N)=O)NC(=O)[C@H](CC(N)=O)NC(=O)[C@H](CO)NC(=O)[C@H](CO)NC(=O)[C@H](Cc1c[nH]cn1)NC(=O)[C@H](CCCNC(=N)N)NC(=O)[C@H](CC(C)C)NC(=O)[C@H](Cc1ccccc1)NC(=O)[C@H](CCC(=O)O)NC(=O)[C@H](C)NC(=O)[C@H](CC(C)C)NC(=O)[C@H](CCCNC(=N)N)NC(=O)[C@H](CCC(N)=O)NC(=O)[C@@H](NC(=O)[C@H](C)NC(=O)[C@@H]1CSSC[C@H](NC(=O)[C@H](CCCCN)NC(=O)CC[C@H](NC(=O)CCCCCCCCCCCCCCCCCCC(=O)O)C(=O)O)C(=O)N[C@@H](CC(N)=O)C(=O)N[C@@H]([C@@H](C)O)C(=O)N[C@@H](C)C(=O)N[C@@H]([C@@H](C)O)C(=O)N1)[C@@H](C)O)C(=O)N[C@@H](CC(C)C)C(=O)N1CCC[C@H]1C(=O)N1CCC[C@H]1C(=O)N[C@H](C(=O)N[C@@H](CC(N)=O)C(=O)N[C@H](C(=O)NCC(=O)N[C@@H](CO)C(=O)N[C@@H](CC(N)=O)C(=O)N[C@H](C(=O)N1CCC[C@H]1C(N)=O)[C@@H](C)O)C(C)C)[C@@H](C)O | male Sprague-Dawley rat | subcutaneous, 30 nmol/kg, single dose | CL/F | 0.112 mL/min/kg |
| C1=C/COCc2cc(ccc2OCCN2CCCC2)Nc2nccc(n2)-c2cccc(c2)COC/1 | rat | oral, 36 mg/kg | CL/F | 11700 mL/h |
| Cc1cc(S(=O)(=O)N[C@]2(C)C[C@H](N3CCN(CC4CCN(c5ccc6c(c5F)n(C)c(=O)n6C5CCC(=O)NC5=O)CC4)CC3)C2)ccc1Nc1ncc(C(F)(F)F)c(N2CCC[C@](C)(O)C2)n1 (some centres unmarked) | rat | intravenous, 2 mg/kg | clearance | 145 mL/min/kg |
| CC[C@@H]([C@H](C)O)n1ncn(-c2ccc(N3CCN(c4ccc(OC[C@@H]5CO[C@@](Cn6cncn6)(c6ccc(F)cc6F)C5)cc4)CC3)cc2)c1=O | Sprague-Dawley rat | oral, 40 mg/kg | CL/F | 79 mL/min/kg |
| CNC(=O)c1cc(Oc2ccc(NC(=O)Nc3ccc(Cl)c(C(F)(F)F)c3)cc2)ccn1 | male Sprague-Dawley rat | oral, 100 mg/kg, single dose | CL/F | 96.7 mL/min/kg |
| CNS(=O)(=O)c1ccc(Nc2ncc(C(F)(F)F)c([C@H]3CC[C@@](C)(O)CC3)n2)c(C)c1 | rat | intravenous, 2 mg/kg | clearance | 7 mL/min/kg |
| CC(=O)O[C@@H]1CC[C@@]2(C)[C@@H](CC[C@]3(C)[C@@H]2C(=O)C=C2[C@@H]4[C@@H](C)[C@H](C)CC[C@]4(C)CC[C@]23C)[C@@]1(C)C(=O)O | female Wistar rat | oral, 1 mg/kg, single dose | CL/F | 0.332 mL/min/kg |
| [2H]C([2H])([2H])NC(=O)c1cc(Oc2ccc(NC(=O)Nc3ccc(Cl)c(C(F)(F)F)c3)cc2)ccn1 | rat | oral, 40 mg/kg, single dose | CL/F | 2.67 mL/min/kg |
| C=CC(=O)N1CCC([C@@H]2CCNc3c(C(N)=O)c(-c4ccc(Oc5ccccc5)cc4)nn32)CC1 | Sprague-Dawley rat | oral, 16 mg/kg | CL/F | 224 mL/min/kg |
| Cc1nc(Nc2ncc(C(=O)Nc3c(C)cccc3Cl)s2)cc(N2CC[C@@H](N)C2)n1 | male Sprague-Dawley rat | intravenous, 1 mg/kg | clearance | 135 mL/min/kg |
| Cc1cc(S(=O)(=O)NC2CC(N3CCN(CC4CCN(c5cccc6c5n(C)c(=O)n6C5CCC(=O)NC5=O)CC4)CC3)C2)ccc1Nc1ncc(C(F)(F)F)c(N2CCC[C@](C)(O)C2)n1 (some centres unmarked) | rat | intravenous, 2 mg/kg | clearance | 37 mL/min/kg |
| Cc1nc(Nc2ncc(C(=O)Nc3c(C)cccc3Cl)s2)cc(N2CC[C@H](O)C2)n1 | male Sprague-Dawley rat | intravenous, 1 mg/kg | clearance | 6.83 mL/min/kg |
| Cc1cc(S(=O)(=O)N[C@H]2CC[C@H](CN3CCN(c4cccc(NC5CCC(=O)NC5=O)c4)CC3)CC2)ccc1Nc1ncc(C(F)(F)F)c(N2CCC[C@](C)(O)C2)n1 (some centres unmarked) | rat | intravenous, 2 mg/kg | clearance | 43 mL/min/kg |
| CCN(CC)Cc1ccc2cc(COC(=O)Nc3ccc(C(=O)NO)cc3)ccc2c1 | male Sprague-Dawley rat | oral, 10 mg/kg | CL/F | 20.2 mL/min/kg |
| CNS(=O)(=O)c1ccc(Nc2ncc(C(F)(F)F)c(N3CCC[C@](C)(O)C3)n2)c(C)c1 | rat | intravenous, 2 mg/kg | clearance | 31 mL/min/kg |
| CCOc1c([C@H](C)n2nc(C)c3c(N)ncnc32)cc(Cl)c(F)c1[C@@H]1CNC(=O)C1 | male Sprague-Dawley rat | oral, 2 mg/kg, single dose | CL/F | 10.3 mL/min/kg |
